Experimental data from ChEMBL document CHEMBL1141273, “Epicoccins A-D, epipolythiodioxopiperazines from a Cordyceps-colonizing isolate of Epicoccum nigrum” (2007).
The source made the active and inactive calls. The rule behind the calls is not given here.

Legend:
Aspergillus fumigatus = experiment: Antifungal activity against Aspergillus fumigatus ATCC 10894 at 100 ug/disk after 24 hrs; format: functional, organism-based
Micrococcus luteus = experiment: Antimicrobial activity against Sarcina lutea CMCC B28001 at 100 ug/disk after 24 hrs; format: functional, organism-based
Procedure, shortened: (§1)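 Bacteria grown on Mueller-Hinton agar. Paper disks (6 mm) bearing 100 µg compound placed on the agar. Plates incubated at 37 °C for 24 h and examined for a zone of inhibition.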

Bacillus subtilis = experiment: Antimicrobial activity against Bacillus subtilis ATCC 6633 at 100 ug/disk after 24 hrs; details: for zone of inhibition at 100 µg/disc: ATCC 6633, 24 h, read-out: IZ
Enterococcus faecalis = experiment: Antimicrobial activity against Enterococcus faecalis ATCC 19433 at 100 ug/disk after 24 hrs; format: functional, organism-based; procedure, shortened: as §1
Staphylococcus aureus = experiment: Antimicrobial activity against Staphylococcus aureus ATCC 6538 at 100 ug/disk after 24 hrs; format: functional, organism-based; procedure, shortened: as §1
Geotrichum candidum = experiment: Antifungal activity against Geotrichum candidum AS2.498 at 100 ug/disk after 24 hrs; format: functional, organism-based
Candida albicans = experiment: Antifungal activity against Candida albicans ATCC 10231 at 100 ug/disk after 24 hrs; format: functional, organism-based
Streptococcus mutans = experiment: Antimicrobial activity against Streptococcus mutans ATCC 25175 at 100 ug/disk after 24 hrs; format: functional, organism-based; procedure, shortened: as §1

Row | Structure (SMILES) | Activity (Aspergillus fumigatus) | Activity (Micrococcus luteus) | Activity (Bacillus subtilis) | Activity (Enterococcus faecalis) | Activity (Staphylococcus aureus) | Activity (Geotrichum candidum) | Activity (Candida albicans) | Activity (Streptococcus mutans) | zone of inhibition at 100 µg/disc (Bacillus subtilis) [mm]
1 | O=C1C[C@@H]2S[C@@]34C[C@@H]1[C@@H]([C@H]2O)N3C(=O)[C@@]12C[C@H]3C(=O)C[C@H](S1)[C@H](O)[C@H]3N2C4=O | inactive | inactive | inactive | inactive | inactive | inactive | inactive | inactive | 
2 | O=C1C[C@H]2SS[C@@]34C[C@@H]1[C@@H]([C@H]2O)N3C(=O)[C@@]12C[C@H]3C(=O)C[C@@H](S1)[C@H](O)[C@H]3N2C4=O [EPICOCCIN A] | inactive | inactive |  | inactive | inactive | inactive | inactive | inactive | 12
3 | O=C(O)c1cn(C2CC2)c2cc(N3CCNCC3)c(F)cc2c1=O [CIPROFLOXACIN] |  |  |  |  |  |  |  |  | 28
4 | O=C1C[C@@H]2SS[C@@]34C[C@@H]1[C@@H]([C@H]2O)N3C(=O)[C@@]12C[C@H]3C(=O)[C@H](S1)[C@H](O)[C@H](O)[C@H]3N2C4=O | inactive | inactive | inactive | inactive | inactive | inactive | inactive | inactive | 
5 | O=C1C[C@@H]2SS[C@@]34C[C@@H]1[C@@H]([C@H]2O)N3C(=O)[C@@]12C[C@H]3C(=O)C[C@H](SS1)[C@H](O)[C@H]3N2C4=O | inactive | inactive | inactive | inactive | inactive | inactive | inactive | inactive | 
